# In publication PMC10653054 (ACS Omega, 2023):
# Test system: normal human dermal fibroblast (HDF) cells
# Assay: MTT cytotoxicity assay, normal HDF cells
# Format: cell-based
# Conditions: 48 h, read-out: In vitro antiproliferative effects (IC50) HDF
# Outline: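 Cells came from the National Cell Bank of Iran and were grown in RPMI-1640 or DMEM with 10% FBS at 37 °C, 5% CO2 and 100% humidity. Test compounds in 0.1% DMSO (n = 3) were incubated 48 h, then MTT for 3 h, with formazan OD read at 570 nm. Controls were 0.1% DMSO (negative) and etoposide (positive). IC50 came from dose–response curves, mean ± SE of at least three independent experiments.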
row,Structure (SMILES),IC50 [µM]
1,"COC(=O)c1c(-c2ccccc2)c2n(c1C(=O)OC)CCn1cccc1-2 [5a, Dimethyl-1-phenyl-5,6-dihydrodipyrrolo[1,2-a:2′,1′-c]pyrazine-2,3-dicarboxylate]",> 100
2,"COC(=O)c1c(-c2ccccc2O)c2n(c1C(=O)OC)CCn1cccc1-2 [5b, Dimethyl-1-(2-hydroxyphenyl)-5,6-dihydrodipyrrolo[1,2-a:2′,1′-c]pyrazine-2,3-dicarboxylate]",> 100
3,"COC(=O)c1c(-c2cccc(O)c2)c2n(c1C(=O)OC)CCn1cccc1-2 [5c, Dimethyl-1-(3-hydroxyphenyl)-5,6-dihydrodipyrrolo[1,2-a:2′,1′-c]pyrazine-2,3-dicarboxylate]",> 100
4,"COC(=O)c1c(-c2ccccc2C)c2n(c1C(=O)OC)CCn1cccc1-2 [5d, Dimethyl-1-(2-tolyl)-5,6-dihydrodipyrrolo[1,2-a:2′,1′-c]pyrazine-2,3-dicarboxylate]",> 100
5,"COC(=O)c1c(-c2cccc(C)c2)c2n(c1C(=O)OC)CCn1cccc1-2 [5e, Dimethyl-1-(3-tolyl)-5,6-dihydrodipyrrolo[1,2-a:2′,1′-c]pyrazine-2,3-dicarboxylate]",> 100
6,"COC(=O)c1c(-c2ccc(C)cc2)c2n(c1C(=O)OC)CCn1cccc1-2 [5f, Dimethyl-1-(4-tolyl)-5,6-dihydrodipyrrolo[1,2-a:2′,1′-c]pyrazine-2,3-dicarboxylate]",> 100
7,"COC(=O)c1c(-c2cccc(OC)c2)c2n(c1C(=O)OC)CCn1cccc1-2 [5g, Dimethyl-1-(3-methoxyphenyl)-5,6-dihydrodipyrrolo[1,2-a:2′,1′-c]pyrazine-2,3-dicarboxylate]",> 100
8,"COC(=O)c1c(-c2ccc(OC)cc2)c2n(c1C(=O)OC)CCn1cccc1-2 [5h, Dimethyl-1-(4-methoxyphenyl)-5,6-dihydrodipyrrolo[1,2-a:2′,1′-c]pyrazine-2,3-dicarboxylate]",> 100
9,"COC(=O)c1c(-c2ccccc2F)c2n(c1C(=O)OC)CCn1cccc1-2 [5i, Dimethyl-1-(2-fluorophenyl)-5,6-dihydrodipyrrolo[1,2-a:2′,1′-c]pyrazine-2,3-dicarboxylate]",> 100
10,"COC(=O)c1c(-c2ccc(F)cc2)c2n(c1C(=O)OC)CCn1cccc1-2 [5j, Dimethyl-1-(4-fluorophenyl)-5,6-dihydrodipyrrolo[1,2-a:2′,1′-c]pyrazine-2,3-dicarboxylate]",> 100
11,"COC(=O)c1c(-c2cccc(Cl)c2)c2n(c1C(=O)OC)CCn1cccc1-2 [5k, Dimethyl-1-(3-chlorophenyl)-5,6-dihydrodipyrrolo[1,2-a:2′,1′-c]pyrazine-2,3-dicarboxylate]",> 100
12,"COC(=O)c1c(-c2ccc(Cl)cc2)c2n(c1C(=O)OC)CCn1cccc1-2 [5l, Dimethyl-1-(4-chlorophenyl)-5,6-dihydrodipyrrolo[1,2-a:2′,1′-c]pyrazine-2,3-dicarboxylate]",> 100
13,"COC(=O)c1c(-c2cccc(Br)c2)c2n(c1C(=O)OC)CCn1cccc1-2 [5m, Dimethyl-1-(3-bromophenyl)-5,6-dihydrodipyrrolo[1,2-a:2′,1′-c]pyrazine-2,3-dicarboxylate]",> 100
14,"COC(=O)c1c(-c2ccc(Br)cc2)c2n(c1C(=O)OC)CCn1cccc1-2 [5n, Dimethyl-1-(4-bromophenyl)-5,6-dihydrodipyrrolo[1,2-a:2′,1′-c]pyrazine-2,3-dicarboxylate]",> 100
15,"COC(=O)c1c(-c2cccc([N+](=O)[O-])c2)c2n(c1C(=O)OC)CCn1cccc1-2 [5o, Dimethyl-1-(3-nitrophenyl)-5,6-dihydrodipyrrolo[1,2-a:2′,1′-c]pyrazine-2,3-dicarboxylate]",> 100
16,"COC(=O)c1c(-c2ccc([N+](=O)[O-])cc2)c2n(c1C(=O)OC)CCn1cccc1-2 [5p, Dimethyl-1-(4-nitrophenyl)-5,6-dihydrodipyrrolo[1,2-a:2′,1′-c]pyrazine-2,3-dicarboxylate]",> 100
17,"COC(=O)c1c(-c2ccc(O)c(OC)c2)c2n(c1C(=O)OC)CCn1cccc1-2 [5q, Dimethyl-1-(4-hydroxy-3-methoxyphenyl)-5,6-dihydrodipyrrolo[1,2-a:2′,1′-c]pyrazine-2,3-dicarboxylate]",> 100
18,"COC(=O)c1c(-c2ccc(Cl)cc2Cl)c2n(c1C(=O)OC)CCn1cccc1-2 [5r, Dimethyl-1-(2,4-dichlorophenyl)-5,6-dihydrodipyrrolo[1,2-a:2′,1′-c]pyrazine-2,3-dicarboxylate]",> 100
19,"COC(=O)c1c(-c2cc(OC)c(OC)c(OC)c2)c2n(c1C(=O)OC)CCn1cccc1-2 [5s, Dimethyl-1-(3,4,5-trimethoxyphenyl)-5,6-dihydrodipyrrolo[1,2-a:2′,1′-c]pyrazine-2,3-dicarboxylate]",> 100
20,"O=c1[nH]nc(O)c2c(-c3ccccc3)c3n(c12)CCn1cccc1-3 [7a, 11-Hydroxy-12-phenyl-5,6-dihydropyrrolo[2″,1″:3′,4′]pyrazino[1′,2′:1,5]pyrrolo[2,3-d] pyridazin-8(9H)-one]",> 100
21,"O=c1[nH]nc(O)c2c(-c3cccc(O)c3)c3n(c12)CCn1cccc1-3 [7b, 11-Hydroxy-12-(3-hydroxyphenyl)-5,6-dihydropyrrolo[2″,1″:3′,4′]pyrazino[1′,2′:1,5] pyrrolo[2,3-d]pyridazin-8(9H)-one]",> 100
22,"Cc1ccccc1-c1c2n(c3c(=O)[nH]nc(O)c13)CCn1cccc1-2 [7c, 11-Hydroxy-12-(o-tolyl)-5,6-dihydropyrrolo[2″,1″:3′,4′]pyrazino[1′,2′:1,5]pyrrolo[2,3-d] pyridazin-8(9H)-one]",> 100
23,"Cc1cccc(-c2c3n(c4c(=O)[nH]nc(O)c24)CCn2cccc2-3)c1 [7d, 11-Hydroxy-12-(m-tolyl)-5,6-dihydropyrrolo[2″,1″:3′,4′]pyrazino[1′,2′:1,5]pyrrolo[2,3-d] pyridazin-8(9H)-one]",> 100
24,"Cc1ccc(-c2c3n(c4c(=O)[nH]nc(O)c24)CCn2cccc2-3)cc1 [7e, 11-Hydroxy-12-(p-tolyl)-5,6-dihydropyrrolo[2″,1″:3′,4′]pyrazino[1′,2′:1,5]pyrrolo[2,3-d] pyridazin-8(9H)-one]",> 100
25,"COc1cccc(-c2c3n(c4c(=O)[nH]nc(O)c24)CCn2cccc2-3)c1 [7f, 11-Hydroxy-12-(3-methoxyphenyl)-5,6-dihydropyrrolo[2″,1″:3′,4′]pyrazino[1′,2′:1,5] pyrrolo[2,3-d]pyridazin-8(9H)-one]",> 100
26,"COc1ccc(-c2c3n(c4c(=O)[nH]nc(O)c24)CCn2cccc2-3)cc1 [7g, 11-Hydroxy-12-(4-methoxyphenyl)-5,6-dihydropyrrolo[2″,1″:3′,4′]pyrazino[1′,2′:1,5] pyrrolo[2,3-d]pyridazin-8(9H)-one]",> 100
27,"O=c1[nH]nc(O)c2c(-c3ccc(F)cc3)c3n(c12)CCn1cccc1-3 [7h, 12-(4-Fluorophenyl)-11-hydroxy-5,6-dihydropyrrolo[2″,1″:3′,4′]pyrazino[1′,2′:1,5] pyrrolo[2,3-d]pyridazin-8(9H)-one]",> 100
28,"O=c1[nH]nc(O)c2c(-c3cccc(Cl)c3)c3n(c12)CCn1cccc1-3 [7i, 12-(3-Chlorophenyl)-11-hydroxy-5,6-dihydropyrrolo[2″,1″:3′,4′]pyrazino[1′,2′:1,5]pyrrolo [2,3-d]pyridazin-8(9H)-one]",> 100
29,"O=c1[nH]nc(O)c2c(-c3ccc(Cl)cc3)c3n(c12)CCn1cccc1-3 [7j, 12-(4-Chlorophenyl)-11-hydroxy-5,6-dihydropyrrolo[2″,1″:3′,4′]pyrazino[1′,2′:1,5] pyrrolo[2,3-d]pyridazin-8(9H)-one]",> 100
